We go through 96 molecules from ChEMBL document CHEMBL4513216, “Probing the Open Global Health Chemical Diversity Library for Multistage-Active Starting Points for Next-Generation Antimalarials” (ACS Infect Dis, 2020).

A short description of this data set: Toxicity liver stage against HepG2, at 10uM. Further details: test concentration 10 uM, cell line HepG2-A16-CD81EGFP. In kind it is cell-based. To be noted: human, HepG2-A16-CD81EGFP cells; read-out: INHIBITION
The essentials: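 Uninfected HepG2-A16-CD81EGFP cells, 3 × 10^3 per well, 1536-well, plated on prespotted compound at 10 μM final, parasite-free screening media added to match infected plates; puromycin 10 μM positive, DMSO 0.5% negative; run in parallel with 48 h PbLuc assay at 37 °C, 5% CO2; viability by CellTiter-Glo luminescence, normalized to controls.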
As to `Cc1cc2c(N)nc(=O)n(CC(=O)Nc3cccc(Cl)c3)c2s1`, the cytotoxicity at 10 µM was -3.14%.

On to `COc1cccc(C(=O)NCC(c2cccn2C)N2CCCC2)c1OC` (stereo unspecified), for which the cytotoxicity at 10 µM was -2.4%.

As to `CN(C)C(=O)N1CCN(C(=O)c2cccc(Cl)c2)CC2(CNC(=O)C2)C1` (stereo unspecified), the cytotoxicity at 10 µM is 7.61%.

As for `O=C1NC(c2ccccc2)=N[C@@]12CC[C@@H]1CN(S(=O)(=O)C3CC3)C[C@@H]12`, the cytotoxicity at 10 µM was found to be 9.91%.

On to `CN(C)c1nc2n(c(=O)n1)CCN2C(=O)Nc1cccc(Cl)c1`, for which the cytotoxicity at 10 µM worked out at 8.19%.

For the molecule `CCN1CCN(C(=O)c2cc(NC(=O)c3ccccc3)n(C)n2)CC1`, the cytotoxicity at 10 µM amounted to 8.91%.

As for `CCn1nc(C)c(C(=O)NCc2csc(C3CC3)n2)c1C`, the cytotoxicity at 10 µM came to 20.5%.

As for `Cn1nccc1CN1CCOC(c2cccc(Nc3ccccn3)n2)C1` (stereo unspecified), the cytotoxicity at 10 µM came out at 23.9%.

With `Cc1cc(-c2cnc(N3CCC(C(N)=O)CC3)nc2C(C)C)on1`, the cytotoxicity at 10 µM came out at 72.2%.

Regarding `Nc1nccnc1CC1CCCN(Cc2ccnc3ccccc23)C1` (stereo unspecified), the cytotoxicity at 10 µM worked out at 24.7%.

With `Cc1csc(C(=O)N2CCC(O)(CN3CCc4ccccc4C3)C2)c1` (stereo unspecified), the cytotoxicity at 10 µM is -1.22%.

As for `COc1cccc(-c2noc(C3CCN(Cc4ccncc4)C3)n2)c1` (stereo unspecified), the cytotoxicity at 10 µM came to 25.9%.

In the case of `CN1CCCC1c1cccc(Cc2ccccc2F)n1` (stereo unspecified), the cytotoxicity at 10 µM came out at 7.31%.

With `O=C(CCC1CCCC1)NCc1nnc2ccccn12`, the cytotoxicity at 10 µM stood at 2.52%.

Turning to `CN1CCCN(c2ccc(F)cc2CNC(=O)c2ccsc2)CC1`, the cytotoxicity at 10 µM was -12.3%.

As to `Cc1ncc(CN2CCC(c3ccnn3C)CC2)n1-c1ccccc1`, the cytotoxicity at 10 µM amounted to 19.1%.

With `CC(C)(C)CC1CCCN1Cc1nc(-c2ccco2)no1` (stereo unspecified), the cytotoxicity at 10 µM amounted to 4.11%.

In the case of `COC(=O)CN(C(=O)C(C)c1c(F)cccc1F)c1cccc(C)n1` (stereo unspecified), the cytotoxicity at 10 µM was -2.8%.

Take `COC(=O)C(CNC(=O)Nc1nncs1)Cc1cccc(C)c1` (stereo unspecified): the cytotoxicity at 10 µM was found to be 6.53%.

Turning to `NC(=O)CCC1CCCN(c2ccnc3cc(F)ccc23)C1` (stereo unspecified), the cytotoxicity at 10 µM was 14.6%.

For the molecule `Cc1cc(C2CCCN(Cc3nc(Cc4ccccc4)no3)C2)n[nH]1` (stereo unspecified), the cytotoxicity at 10 µM was determined as 3.82%.

For the molecule `COc1cccc(NC(=O)N2CCC(O)(C(F)(F)F)C2)c1` (stereo unspecified), the cytotoxicity at 10 µM was determined as 3.2%.

In the case of `COCCCC(=O)Nc1cc(Cl)c(Cl)cn1`, the cytotoxicity at 10 µM amounted to 87%.

`CCc1nsc(N2CCN(CC(=O)NCc3cccnc3)CC2)n1`: the cytotoxicity at 10 µM was -4.52%.

On to `COc1cccc(C(=O)NCc2ccccc2S(=O)(=O)N(C)CCO)c1`, for which the cytotoxicity at 10 µM was -4.73%.

As for `CCc1ccc(C2COCCN2C(=O)Nc2ccc(C(N)=O)c(Cl)c2)o1` (stereo unspecified), the cytotoxicity at 10 µM was 2.42%.

Regarding `COc1ccc(CNC(=O)C2=NN(c3ccc(C)cc3)C(=O)CN2)cc1`, the cytotoxicity at 10 µM came out at 17.5%.

Turning to `Cc1cc(C)n(CC2CCCCN2CC(=O)Nc2nccs2)n1` (stereo unspecified), the cytotoxicity at 10 µM amounted to 10.1%.

On to `CCn1ccnc1CN1CCN(c2nc(C)cc(OC)n2)CC1`, for which the cytotoxicity at 10 µM was -5.48%.

For `Cc1nc(C(C)(C)NC(=O)Nc2ccc(C#N)cc2)no1`, the cytotoxicity at 10 µM is 13%.

In the case of `CC(C)c1nc(CNC2CCCN(c3cccnn3)C2)no1` (stereo unspecified), the cytotoxicity at 10 µM was 7.68%.

`Cc1cc(C)n(C2CN(CC(=O)N(C)Cc3ccsc3)C2)n1`: the cytotoxicity at 10 µM is -0.912%.

On to `COc1ccccc1NC(=O)N(CCO)Cc1ccsc1`, for which the cytotoxicity at 10 µM was -1.05%.

Turning to `CC(C)(C)c1cnc(CN(Cc2cccnc2)CC2CCCO2)o1` (stereo unspecified), the cytotoxicity at 10 µM turned out to be 5.82%.

Turning to `CC(C)c1ccc(C(N)c2cccs2)cc1` (stereo unspecified), the cytotoxicity at 10 µM came out at 15.4%.

On to `CN(Cc1ccc(N(C)C)cc1)C(=O)CSc1ccc(Br)cc1`, for which the cytotoxicity at 10 µM is 45.6%.

As to `Cc1nn(CCC#N)c(C)c1CCC(=O)N(C)Cc1ccc(F)cc1F`, the cytotoxicity at 10 µM was -1.31%.

On to `Cc1n[nH]cc1CNC1CCN(c2cccc(C(F)(F)F)c2)CC1`, for which the cytotoxicity at 10 µM is -64.8%.

On to `CC(c1ccccc1)N(C)C(=O)CN1CCCc2cc(F)cc(F)c21` (stereo unspecified), for which the cytotoxicity at 10 µM was found to be 27.3%.

As to `Clc1cnccc1NCc1cccc(COC2CCOCC2)c1`, the cytotoxicity at 10 µM was 53.9%.

As for `CC(C)n1cnnc1C1CCCN(S(=O)(=O)CC2CCCC2)C1` (stereo unspecified), the cytotoxicity at 10 µM is -11.7%.

As to `CC(C)CC(NC(=O)CSc1ccc(F)c(Cl)c1)C(=O)O` (stereo unspecified), the cytotoxicity at 10 µM was -46%.

In the case of `CC(C)c1nc(COc2cccc3c2NC(=O)CO3)cs1`, the cytotoxicity at 10 µM was determined as 35.8%.

In the case of `CN1CCCc2ccc(S(=O)(=O)NC(=O)C3CC=CC3)cc21`, the cytotoxicity at 10 µM is 2.84%.

As to `CNC(=O)c1[nH]nc2ccc(I)cc12`, the cytotoxicity at 10 µM is -61.9%.

In the case of `CN(C)c1ncc(CNC(=O)Nc2ccc(C(F)(F)F)cc2)n1C`, the cytotoxicity at 10 µM was -49.9%.

As to `CC(C)(C)C(=O)c1ccsc1NC(=O)CCNC(=O)c1ccco1`, the cytotoxicity at 10 µM is -52.7%.

In the case of `Cc1cccc(CN2CCC3(CC(C(=O)NCC(C)C)=NO3)C2)c1` (stereo unspecified), the cytotoxicity at 10 µM was 4.66%.

Take `c1ccc(CCN2C[C@@H]3OCCN(c4ncccn4)[C@@H]3C2)cc1`: the cytotoxicity at 10 µM was -74.1%.

Consider `COCCC(=O)N1CCc2nc(N3CCOCC3)nc(NC(C)C)c2C1`, for which the cytotoxicity at 10 µM was -108%.

`COc1cc(N2C[C@H]3CCC[C@@H](CN4CCCC4)[C@H]3C2)ncn1`: the cytotoxicity at 10 µM is -79%.

`Cn1cc(CNCC2(N3CCCCC3)Cc3ccccc3C2)cn1`: the cytotoxicity at 10 µM is -3.07%.

Regarding `Cc1cc2c(N3CCC(N(C)Cc4cnn(C)c4)CC3)ncnc2s1`, the cytotoxicity at 10 µM is -1.13%.

Regarding `Cc1ccc2nc(C)cc(C(=O)N3C[C@H]4CCC[C@@]4(CO)C3)c2c1`, the cytotoxicity at 10 µM came out at 2.53%.

With `CCC(CO)N(Cc1ccccn1)Cc1c[nH]nc1-c1ccc(F)cc1` (stereo unspecified), the cytotoxicity at 10 µM was -1.83%.

`CCCn1ncc(-c2ccnc(NC3CCCc4ccccc43)n2)c1C` (stereo unspecified): the cytotoxicity at 10 µM stood at 20.6%.

Take `c1cc(-c2cscn2)cc(N2CCC(NCCc3cccs3)CC2)c1`: the cytotoxicity at 10 µM was 8.65%.

As for `COc1cccc(OC2CN(C(=O)c3cc(CC(C)C)nn3C)C2)c1`, the cytotoxicity at 10 µM was 53.2%.

For the molecule `Cc1nc[nH]c1CN1CCCC12CCN(c1nc3ccccc3s1)CC2`, the cytotoxicity at 10 µM was -0.369%.

Regarding `CCCNCc1ccc(-c2ccnc3[nH]ccc23)cc1`, the cytotoxicity at 10 µM was found to be 66%.

Consider `COc1ccc(C(=O)NC2CC2)c(OC2CCN(C(C)CO)CC2)c1` (stereo unspecified), for which the cytotoxicity at 10 µM is -7.71%.

In the case of `CCn1cc(-c2cc(-c3cc(CN(C)C)cs3)nc(N)c2C#N)c(C)n1`, the cytotoxicity at 10 µM amounted to 0.184%.

In the case of `CCC(C)CN1CCC(n2cc(C3CCCCC3)nn2)CC1` (stereo unspecified), the cytotoxicity at 10 µM is -2.9%.

`CCCN1CCC(Nc2cc(-c3ccccc3)ccc2OC)CC1`: the cytotoxicity at 10 µM was found to be 0.906%.

Take `CC(=O)c1ccc(N2CCCC(CO)(Cc3ccccc3C)C2)nc1` (stereo unspecified): the cytotoxicity at 10 µM was 10.1%.

For `CNC(=O)CCC(=O)N1CCOC(c2ccc3cc(OC)ccc3c2)C1` (stereo unspecified), the cytotoxicity at 10 µM worked out at 3.85%.

In the case of `Cc1nc2c(c(NCc3nc4ccccc4s3)n1)CCNCC2`, the cytotoxicity at 10 µM was -37.8%.

With `Cc1ccccc1CN(Cc1ccc(S(C)(=O)=O)cc1)CC(C)C`, the cytotoxicity at 10 µM turned out to be 16.6%.

On to `FC(F)(F)c1cccc(OC2CCN(Cc3ncc[nH]3)CC2)c1`, for which the cytotoxicity at 10 µM is -2.45%.

Take `CC(CN1CCCCCC1)NCc1nncn1C1CCCCC1` (stereo unspecified): the cytotoxicity at 10 µM was -5.59%.

`Cc1csc2c(N3CCC(Cn4cc(C(C)(C)O)nn4)CC3)ncnc12`: the cytotoxicity at 10 µM is 29.9%.

With `Nc1nc2c(c(NCc3nccs3)n1)CCN(CC1CCCC1)CC2`, the cytotoxicity at 10 µM turned out to be 4.36%.

Take `Nc1cc(N2CCCC(COc3ccc(F)cc3)C2)nc(N)n1` (stereo unspecified): the cytotoxicity at 10 µM was -7.58%.

With `COc1ccc(F)c(CN2CCCC3(CCN(C4CCOCC4)C3)C2)c1` (stereo unspecified), the cytotoxicity at 10 µM is -1.48%.

Take `Cc1nc(N(C)C2CCCCC2)ncc1C(C)NC(=O)c1cccnc1` (stereo unspecified): the cytotoxicity at 10 µM is -105%.

Take `Cn1cnnc1CN1CCC2(CCC(=O)N(Cc3ccccc3)C2)CC1`: the cytotoxicity at 10 µM was found to be 7.8%.

On to `CC(=O)N1CCc2nc(N(C)C)nc(NCCc3ccccc3)c2CC1`, for which the cytotoxicity at 10 µM is -2.38%.

`CCC(C)N(Cc1cc(C)n[nH]1)Cc1ccccc1Cl` (stereo unspecified): the cytotoxicity at 10 µM stood at 6.65%.

Turning to `CC(C)c1cc(CN2CCC(N)CC2)no1`, the cytotoxicity at 10 µM was -8.24%.

As for `CCc1nc(C)cn1C(=O)Nc1ccc(F)cc1`, the cytotoxicity at 10 µM is 11.1%.

In the case of `c1cnc(-c2nc(CN3CCN(CC4CC4)CC3)cs2)nc1`, the cytotoxicity at 10 µM is -10.1%.

With `COc1cc(CNCc2c(C)nn(CC(C)C)c2N(C)C)ccn1`, the cytotoxicity at 10 µM is -9.3%.

Take `Cc1ccc(S(=O)(=O)Nc2ccc(=O)n(C)c2)c(Br)c1`: the cytotoxicity at 10 µM is 0.802%.

`c1ccc2sc(CN3CCCC3c3noc(C4CC4)n3)nc2c1` (stereo unspecified): the cytotoxicity at 10 µM is -9.88%.

`c1ccc2c(N3CCCC3Cn3cccn3)ncnc2c1` (stereo unspecified): the cytotoxicity at 10 µM stood at 7.94%.

On to `c1cnn(CC2CCCN2c2ncnc3sccc23)c1` (stereo unspecified), for which the cytotoxicity at 10 µM came to 38.1%.

Take `N#Cc1ccc(NCCNc2ccc(C(F)(F)F)cn2)nc1`: the cytotoxicity at 10 µM was 73%.

Turning to `Cn1ccnc1CN(Cc1ccccn1)Cc1ccccc1Cl`, the cytotoxicity at 10 µM came out at 11.5%.

Turning to `O=C([C@H]1C[C@H]2OCC[C@H]2N(CC2CCOCC2)C1)N1CCCC1`, the cytotoxicity at 10 µM is -0.972%.

Regarding `COc1c(CNC2CCOc3c(Cl)cccc32)c(C)nn1C` (stereo unspecified), the cytotoxicity at 10 µM came out at 28.9%.

With `CS(=O)(=O)N1Cc2ccnn2CC(C(=O)NCc2cccnc2)C1` (stereo unspecified), the cytotoxicity at 10 µM is -88.9%.

Consider `Cc1ncccc1NC(=O)[C@H]1C[C@@H]2CCN(Cc3ccsc3)C[C@H]2O1`, for which the cytotoxicity at 10 µM is -79.1%.

On to `Cc1nc(CN2CCC3(CC2)CCN(C(=O)c2cscn2)C3)cs1`, for which the cytotoxicity at 10 µM was -71.9%.

As for `Cc1ccc(C(=O)N2CC[C@@H]3[C@H]2CCC(=O)N3CCN(C)C)cn1`, the cytotoxicity at 10 µM was -0.726%.

For `Cc1ccc(C(=O)N2CCC3(CCN3c3ncccn3)C2)cn1` (stereo unspecified), the cytotoxicity at 10 µM was -135%.

Regarding `CCC1=NN2C(=N)C(=Cc3cccn3-c3ccc(Cl)cc3)C(=O)N=C2S1`, the cytotoxicity at 10 µM was found to be 7.92%.
